Measured values from article PMC6842100 (Molecular neurobiology, 2019).

Experiments:
HBMEC = assay: LDH cytotoxicity assay in HBMEC extracellular media; type: cell-based, human; conditions: 48 hours at 37°C, data not shown
apoE-TR mice = assay: Mouse Aβ BBB clearance model: human Aβ; type: in vivo; conditions: SB-3CT 25 mg/kg i.p., plasma human Aβ(1-42) ELISA, n = 4
LDLR = assay: Aβ-induced soluble LDLR in HBMEC media upon MMP9 inhibition; type: cell-based, human; conditions: Aβ(1-42) 2μM plus inhibitor 1μM, 48 hours at 37°C, ELISA, n = 3
[1] = tested on: in vitro model of the BBB (HBMEC monolayer); assay: Paracellular marker; type: cell-based, human; conditions: each SB-3CT concentration (0.1, 0.5, 1, 5, 10μM), data not shown
How it was run: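 HBMEC were seeded at 100,000 cells/cm² on fibronectin-coated (4 µg/cm²) 0.4 µm-pore inserts (0.3 cm²) to form a polarized monolayer. Inserts holding test compound were exposed to wells with 10 kD lucifer yellow dextran at 37 °C. Basolateral was sampled at time 0 and apical at 0, 30 and 60 min (basolateral-to-apical). Apparent permeability = 1/AC0 × dQ/dt, compared with control.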

LRP1 = assay: Aβ-induced soluble LRP1 in HBMEC media upon MMP9 inhibition; type: cell-based, human; conditions: Aβ(1-42) 2μM plus inhibitor 1μM, 48 hours at 37°C, ELISA, n = 3

Compound	LDH release (HBMEC; 20μM Aβ)	cellular toxicity (LDH cytotoxicity assay) (HBMEC; Aβ concentrations 0 to 2μM)	extent of Aβ BBB elimination in SB-3CT-treated apoE4-TR mice versus apoE3-TR animals (apoE-TR mice)	reduction of soluble LDLR levels compared to Aβ alone (LDLR)	BBB monolayer integrity: movement of 10kDa lucifer yellow dextran vs control [1]	decrease of soluble LRP1 levels compared to Aβ alone (LRP1)
Aβ(1-42): unlabeled human beta-amyloid (1-42) peptide, purchased from Invitrogen, used in monomeric form	significant increase in LDH release	no cellular toxicity was observed				
O=S(=O)(CC1CS1)c1ccc(Oc2ccccc2)cc1 (stereo not shown) [SB-3CT]			the same as that observed in the apoE3-TR animals	approximately 40%	no difference	approximately 40%
CNC(=O)[C@@H](NC(=O)[C@H](CC(C)C)[C@H](O)C(=O)NO)C(C)(C)C [marimastat]				approximately 40%		
